The values below come from ChEMBL document CHEMBL3272038, “Synthesis and central nervous system depressant activity of some bicyclic amides” (J Med Chem, 1976).

Calls of active or inactive are those of the source. The rule behind the calls is not given here.

Series [1] in a line: Acute toxicity in ip dosed Royal Hart Wistar rat. In kind it is organism-based. Conditions: in vivo. The procedure, abridged:
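Paired male Royal Hart Wistar rats (136–160 g) were housed in wire cages and dosed ip. LD50 was read 2 hr after administration, using four rats per substance, and estimated by probit analysis.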

Series [2] concerns Mus musculus. Kind of series: Reinduction of anesthesia-induced loss of righting in dosed mouse administered compound following recovery from hexobarbital anesthesia. Format: functional. The procedure, abridged: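 Mice were anesthetized with hexobarbital (70 mg/kg iv). Compound was given ip immediately on recovery, and reinduction of loss of righting was timed from that point. The method was modified from earlier work, and RD50 is expressed in mg/kg ip.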

Series [3] is filed under the species Mus musculus. Kind of series: Anticonvulsant activity in mouse assessed as protection against N-sulfamoylhexahydroazepine-induced convulsions. Format: functional. In short, it runs like this: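 N-sulfamoylhexahydroazepine convulsion test in mice, run by an earlier published method. Compounds were given ip at ten animals per dose, and ED50 is expressed in mg/kg ip.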

Series [4] has as its system Mus musculus. Put plainly: Central nervous depressant activity in ip dosed mouse assessed as loss of righting reflex. In kind it is functional. The note with it: Central nervous system. In short, it runs like this: (§1)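 Behavioral scoring in mice used a modified Irwin observational method. Compounds were given ip at ten animals per dose. Ataxia and loss of righting reflex were recorded, and ED50 values are in mg/kg ip.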

Series [5] is filed under the species Mus musculus. Kind of series: Anticonvulsant activity in mouse assessed as protection against maximal electroshock-induced seizures. Format: functional. The procedure, abridged: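 Maximal electroshock seizure test in mice, run by an earlier published method. Compounds were given ip at ten animals per dose, and ED50 is expressed in mg/kg ip.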
(The maximal electroshock test induces tonic seizures with an electrical stimulus.)

For series [6], the system named is Mus musculus. Put plainly: Central nervous depressant activity in ip dosed mouse assessed as induction of ataxia. Format: functional. Conditions: Central nervous system. The procedure, abridged:
as §1

Series [7] concerns Mus musculus. Put plainly: Anticonvulsant activity in mouse assessed as protection against N-sulfamoylhexahydroazepine-induced convulsions at 400 mg/kg, ip. Set-up: dose 400 mg/kg. Format: functional, organism-based.
Series [8] relates to Mus musculus. Put plainly: Anticonvulsant activity in mouse assessed as protection against maximal electroshock-induced seizures at 100 mg/kg, ip. In kind it is functional, organism-based. More on the design: dose 100 mg/kg.
Series [9] concerns Mus musculus. Put plainly: Anticonvulsant activity in mouse assessed as protection against N-sulfamoylhexahydroazepine-induced convulsions at 200 mg/kg, ip. In kind it is functional, organism-based. More on the design: dose 200 mg/kg.
For series [10], the system named is Mus musculus. Kind of series: Anticonvulsant activity in mouse assessed as protection against maximal electroshock-induced seizures at 200 mg/kg, ip. Format: functional, organism-based. Set-up: dose 200 mg/kg.

As to `O=C(CCC(=O)c1ccc(F)cc1)NCCCO`, in [1], the 50% lethal dose (LD50) (usually the dose expected to kill half of the subjects tested) was more than 800 mg/kg. The RD50 in the series with Mus musculus [2] was more than 400 mg/kg. Moreover, the ED50 (usually the dose that gives a 50% effect, or the effect in half of the subjects) in the series listed under Mus musculus [3] is more than 400 mg/kg; with Mus musculus [4], 500 mg/kg; in the series listed under Mus musculus [5] it was more than 400 mg/kg; with Mus musculus [6] it was 300 mg/kg.

In series [1], `O=C1CCC2(c3ccc(F)cc3)OCCCN12` (stereo not drawn) gave an LD50 of 600 mg/kg. In the series on Mus musculus [2], this molecule came in with an RD50 of 66 mg/kg. Besides, the ED50 in the series listed under Mus musculus [3] is 50 mg/kg; in the series on Mus musculus [4], 100 mg/kg; in the series listed under Mus musculus [5], 68.7 mg/kg; with Mus musculus [6], 75 mg/kg.

In series [1], `O=C1CCC2(c3ccc(Cl)cc3)OCCCN12` (stereo not drawn) had a median lethal dose (LD50) of 675 mg/kg. This molecule also had an RD50 in the series on Mus musculus [2] of more than 100 mg/kg. Besides, the ED50 in the series filed under Mus musculus [3] worked out at 91.7 mg/kg; in the series with Mus musculus [4], 81.2 mg/kg; in the series filed under Mus musculus [5], 58 mg/kg; in the series with Mus musculus [6], 75 mg/kg.

Turning to `CCC1(c2ccccc2)C(=O)N=C([O-])NC1=O.[Na+]` (stereo not drawn) [PHENOBARBITAL SODIUM], in [1], the LD50 was 225 mg/kg. Also, in the series with Mus musculus [2], the RD50 turned out to be 65.6 mg/kg. Further, the ED50 in the series filed under Mus musculus [3] amounted to 8 mg/kg; with Mus musculus [4] it was 83 mg/kg; in the series listed under Mus musculus [5] it was 15.4 mg/kg; with Mus musculus [6], 62.5 mg/kg.

`CCC1(c2ccccc2)CCC(=O)NC1=O` (stereo not drawn) [GLUTETHIMIDE] displayed a median lethal dose (LD50) in [1] of 350 mg/kg. In the series on Mus musculus [2], this molecule showed an RD50 of 112.5 mg/kg. For the same molecule, the outcome in the series on Mus musculus [7] was inactive. Also, the median effective dose (ED50) in the series with Mus musculus [4] is 229 mg/kg; in the series listed under Mus musculus [5], 24.7 mg/kg; with Mus musculus [6], 100 mg/kg.

Regarding `O=C(CCC(=O)c1ccc(Cl)cc1)NCCCO`, the LD50 in [1] was 633 mg/kg. In addition, the RD50 in the series with Mus musculus [2] is less than 300 mg/kg. Also, the ED50 in the series filed under Mus musculus [3] was more than 300 mg/kg; with Mus musculus [4], 325 mg/kg; in the series filed under Mus musculus [5] it was more than 300 mg/kg; in the series with Mus musculus [6] it was 300 mg/kg.

As for `O=C1CCC2(c3cccs3)OCCCN12` (stereo not drawn), in series [1], the LD50 was 467 mg/kg. Also, the RD50 in the series on Mus musculus [2] amounted to 46.5 mg/kg. The median effective dose (ED50) is more than 75 mg/kg in the series listed under Mus musculus [3], more than 75 mg/kg with Mus musculus [4], 112 mg/kg in the series filed under Mus musculus [5] and more than 75 mg/kg in the series on Mus musculus [6].

With `O=C(CCC(=O)c1cccs1)NCCCO`, the LD50 in series [1] amounted to 475 mg/kg. Moreover, the RD50 with Mus musculus [2] was more than 300 mg/kg. For the same molecule, the ED50 was more than 300 mg/kg in the series filed under Mus musculus [3], 300 mg/kg in the series on Mus musculus [4], more than 300 mg/kg in the series listed under Mus musculus [5] and 300 mg/kg in the series with Mus musculus [6].

For `Cc1ccc(C(=O)CCC(=O)NCCCO)c(C)c1`, the LD50 in series [1] amounted to 633 mg/kg. In the series with Mus musculus [2], this molecule returned an RD50 of less than 150 mg/kg. For the same molecule, the ED50 is more than 150 mg/kg in the series listed under Mus musculus [3], 150 mg/kg with Mus musculus [4], more than 150 mg/kg in the series filed under Mus musculus [5] and 150 mg/kg with Mus musculus [6].

As to `O=C1CCC2(c3ccccc3)OCCCN12` (stereo not drawn), the LD50 in series [1] stood at 500 mg/kg. The molecule also registered an RD50 with Mus musculus [2] of 34 mg/kg. Besides, the median effective dose (ED50) in the series filed under Mus musculus [3] amounted to 169 mg/kg; in the series on Mus musculus [4], 150 mg/kg; in the series filed under Mus musculus [5] it was 92 mg/kg; in the series on Mus musculus [6], 37.5 mg/kg.

`O=C1CCCC2(c3ccccc3)OCCCN12` (stereo not drawn) gave an LD50 in [1] of 500 mg/kg. In addition, the RD50 in the series with Mus musculus [2] turned out to be 75 mg/kg. For the same molecule, the median effective dose (ED50) in the series listed under Mus musculus [3] is 122 mg/kg; with Mus musculus [4], 150 mg/kg; in the series listed under Mus musculus [5] it was less than 150 mg/kg; in the series on Mus musculus [6] it was less than 50 mg/kg.

On to `COc1ccc(C(=O)CCC(=O)NCCCO)cc1`, for which the 50% lethal dose (LD50) in series [1] is 800 mg/kg. The molecule further registered an RD50 in the series with Mus musculus [2] of less than 600 mg/kg. Besides, the ED50 in the series listed under Mus musculus [3] is more than 600 mg/kg; in the series on Mus musculus [4] it was 800 mg/kg; in the series listed under Mus musculus [5], more than 600 mg/kg; with Mus musculus [6], 150 mg/kg.

In turn, `O=C(CCC(=O)c1ccc(Cl)c(Cl)c1)NCCCO` came in with a median lethal dose (LD50) in series [1] of 500 mg/kg. Besides, the RD50 in the series on Mus musculus [2] is more than 300 mg/kg. Also, the ED50 in the series filed under Mus musculus [3] is more than 600 mg/kg; in the series with Mus musculus [4], 500 mg/kg; in the series listed under Mus musculus [5], 450 mg/kg; in the series with Mus musculus [6], 300 mg/kg.

On to `Cc1ccc(C23CCC(=O)N2CCCO3)cc1` (stereo not drawn), for which the LD50 in [1] stood at 675 mg/kg. For the same molecule, the outcome in the series with Mus musculus [8] and with Mus musculus [9] was inactive. The same molecule gave an RD50 with Mus musculus [2] of more than 100 mg/kg. Moreover, the values for the ED50 with Mus musculus [4] and in the series with Mus musculus [6] were 160 mg/kg and less than 50 mg/kg, respectively.

In turn, `COc1ccc(C23CCC(=O)N2CCCO3)cc1` (stereo not drawn) came in with an RD50 with Mus musculus [2] of less than 150 mg/kg. Besides, the ED50 in the series listed under Mus musculus [3] was 138 mg/kg; in the series on Mus musculus [4], less than 150 mg/kg; in the series listed under Mus musculus [5], 93.8 mg/kg; in the series on Mus musculus [6], less than 150 mg/kg.

`O=C1CCC2(c3ccccc3)OCCN12` (stereo not drawn) returned an LD50 in series [1] of 300 mg/kg. Besides, the RD50 in the series on Mus musculus [2] is 37.5 mg/kg. Further, the outcome in the series on Mus musculus [10] and in the series with Mus musculus [9] was inactive. The ED50 was 150 mg/kg with Mus musculus [4] and less than 50 mg/kg with Mus musculus [6].

Regarding `Cc1ccc(C23CCC(=O)N2CCCO3)c(C)c1` (stereo not drawn), the LD50 in series [1] was determined as 600 mg/kg. For the same molecule, the RD50 in the series with Mus musculus [2] is less than 150 mg/kg. In addition, the median effective dose (ED50) was less than 150 mg/kg in the series filed under Mus musculus [3], 150 mg/kg with Mus musculus [4], more than 150 mg/kg in the series filed under Mus musculus [5] and less than 50 mg/kg in the series on Mus musculus [6].

As for `O=C1CCCC2(c3ccccc3)OCCN12` (stereo not drawn), the RD50 in the series on Mus musculus [2] amounted to 69 mg/kg. In addition, the 50% effective dose (ED50) was 150 mg/kg in the series listed under Mus musculus [3], more than 150 mg/kg with Mus musculus [4], 158 mg/kg in the series filed under Mus musculus [5] and less than 150 mg/kg in the series on Mus musculus [6].

The molecule `Cc1ccc(C(=O)CCC(=O)NCCCO)cc1` displayed an LD50 in series [1] of 750 mg/kg. The RD50 in the series on Mus musculus [2] is less than 300 mg/kg. The ED50 in the series listed under Mus musculus [3] is more than 300 mg/kg; in the series on Mus musculus [4], 700 mg/kg; in the series listed under Mus musculus [5] it was more than 300 mg/kg; in the series with Mus musculus [6], 300 mg/kg.

`O=C1CCC2(c3ccc(Cl)c(Cl)c3)OCCCN12` (stereo not drawn) registered a 50% lethal dose (LD50) in series [1] of 550 mg/kg. This molecule had an RD50 in the series on Mus musculus [2] of more than 150 mg/kg. Besides, the median effective dose (ED50) in the series listed under Mus musculus [3] was less than 75 mg/kg; in the series on Mus musculus [4], less than 150 mg/kg; in the series filed under Mus musculus [5], 112 mg/kg; in the series on Mus musculus [6], less than 150 mg/kg.
